ChEMBL document CHEMBL5661979, “Pharmacological inhibition of BMK1 suppresses tumor growth through promyelocytic leukemia protein” (Cancer Cell, 2010)

Experiments:
p38 delta/gamma = p38 delta/gamma (Homo sapiens, UniProt O15264+P53778); experiment: Inhibition of P38delta/gamma in human HeLa cells lysate pre incubated for 15 mins followed by ATP acyl phosphate probe addition and measured after 10 mins by LC-MS/MS analysis; assay type: subcellular
[1] = molecular target: Cyclin-dependent kinase 2 (Homo sapiens, UniProt P24941); experiment: Inhibition of CDK2 K1 site in human HeLa cells lysate at 10 uM pre incubated for 15 mins followed by ATP acyl phosphate probe addition and measured after 10 mins by LC-MS/MS analysis relative to control; assay type: subcellular; conditions: time 25.0 min
How it was run: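 KiNativ profiling in HeLa lysate (5 mg/mL total protein). Lysate incubated 15 min with inhibitor at 50, 10, 2, 0.8 or 0 μM. ATP or ADP acylphosphate probe then added (5 μM final) and reacted 10 min. Reaction stopped with urea and analysed by targeted MS, using up to four fragment ions per kinase peptide-probe conjugate. % inhibition taken against untreated lysate. Run in duplicate.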

[2] = molecular target: T1, Phosphatidylinositol 5-phosphate 4-kinase type-2 alpha (Homo sapiens, UniProt P48426); experiment: Inhibition of PIP5K2A in human HeLa cells lysate pre incubated for 15 mins followed by ADP acyl phosphate probe addition and measured after 10 mins by LC-MS/MS analysis; assay type: subcellular
T1 sequence (P48426 whole entry): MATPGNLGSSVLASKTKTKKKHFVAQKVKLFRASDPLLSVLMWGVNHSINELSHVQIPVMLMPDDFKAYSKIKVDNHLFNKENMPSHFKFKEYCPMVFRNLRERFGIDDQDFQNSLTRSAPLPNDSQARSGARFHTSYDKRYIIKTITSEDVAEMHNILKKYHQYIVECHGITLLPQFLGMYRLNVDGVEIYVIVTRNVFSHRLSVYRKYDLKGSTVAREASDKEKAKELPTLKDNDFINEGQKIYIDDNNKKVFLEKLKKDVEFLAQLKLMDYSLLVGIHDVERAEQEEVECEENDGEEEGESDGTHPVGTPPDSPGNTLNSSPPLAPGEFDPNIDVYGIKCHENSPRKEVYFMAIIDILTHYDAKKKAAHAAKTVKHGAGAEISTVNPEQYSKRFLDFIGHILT

[3] = molecular target: T2, Serine/threonine-protein kinase Chk1 (Homo sapiens) (UniProt O14757); experiment: Inhibition of CHK1 in human HeLa cells lysate at 10 uM pre incubated for 15 mins followed by ATP acyl phosphate probe addition and measured after 10 mins by LC-MS/MS analysis relative to control; assay type: subcellular; conditions: time 25.0 min
T2 sequence (whole entry): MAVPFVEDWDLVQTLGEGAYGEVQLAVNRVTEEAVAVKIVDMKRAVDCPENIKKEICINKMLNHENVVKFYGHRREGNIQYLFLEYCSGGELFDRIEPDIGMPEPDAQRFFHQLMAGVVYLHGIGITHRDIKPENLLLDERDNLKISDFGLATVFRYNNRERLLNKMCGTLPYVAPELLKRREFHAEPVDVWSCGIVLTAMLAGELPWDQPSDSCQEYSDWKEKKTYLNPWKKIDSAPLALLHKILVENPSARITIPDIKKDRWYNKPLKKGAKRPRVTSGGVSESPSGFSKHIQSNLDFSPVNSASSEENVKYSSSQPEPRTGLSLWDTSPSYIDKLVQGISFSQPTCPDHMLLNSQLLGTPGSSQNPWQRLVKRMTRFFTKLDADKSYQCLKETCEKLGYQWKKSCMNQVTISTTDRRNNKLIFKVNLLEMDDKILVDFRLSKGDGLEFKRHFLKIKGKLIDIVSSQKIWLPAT

[4] = Inhibition of SRPK1/2 in human HeLa cells lysate at 50 uM pre incubated for 15 mins followed by ADP acyl phosphate probe addition and measured after 10 mins by LC-MS/MS analysis relative to control; conditions: 25 min, condition cancer
[5] = molecular target: Ribosomal protein S6 kinase alpha-5 (Homo sapiens, UniProt O75582); experiment: Inhibition of MSK1 domain 1 K1 site in human HeLa cells lysate pre incubated for 15 mins followed by ADP acyl phosphate probe addition and measured after 10 mins by LC-MS/MS analysis; assay type: subcellular
Chain of Ribosomal protein S6 kinase alpha-5 (O75582 whole entry, the tested form may be a part): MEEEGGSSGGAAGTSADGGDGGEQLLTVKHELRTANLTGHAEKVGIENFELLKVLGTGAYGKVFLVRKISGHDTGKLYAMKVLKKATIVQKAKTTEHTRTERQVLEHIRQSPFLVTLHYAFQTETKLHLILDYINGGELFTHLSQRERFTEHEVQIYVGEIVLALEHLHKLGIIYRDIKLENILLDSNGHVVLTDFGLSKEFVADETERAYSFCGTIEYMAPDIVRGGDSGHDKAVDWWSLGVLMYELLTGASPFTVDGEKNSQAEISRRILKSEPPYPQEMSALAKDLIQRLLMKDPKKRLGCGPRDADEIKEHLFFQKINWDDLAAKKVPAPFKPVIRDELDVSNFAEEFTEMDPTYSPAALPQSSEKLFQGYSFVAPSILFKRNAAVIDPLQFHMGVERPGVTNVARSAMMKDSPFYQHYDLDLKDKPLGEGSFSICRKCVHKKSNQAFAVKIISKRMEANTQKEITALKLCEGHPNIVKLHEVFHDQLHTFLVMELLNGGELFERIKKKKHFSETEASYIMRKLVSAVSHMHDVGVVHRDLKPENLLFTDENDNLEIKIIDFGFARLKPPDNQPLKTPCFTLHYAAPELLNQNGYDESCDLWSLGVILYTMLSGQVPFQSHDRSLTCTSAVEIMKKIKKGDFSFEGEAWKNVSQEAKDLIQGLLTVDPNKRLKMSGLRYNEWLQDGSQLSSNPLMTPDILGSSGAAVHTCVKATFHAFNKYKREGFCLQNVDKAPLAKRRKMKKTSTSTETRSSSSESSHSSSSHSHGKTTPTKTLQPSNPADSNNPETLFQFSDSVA

[6] = molecular target: Calcium/calmodulin-dependent protein kinase type II subunit gamma (Homo sapiens, UniProt Q13555); experiment: Inhibition of CAMK2g in human HeLa cells lysate at 10 uM pre incubated for 15 mins followed by ADP acyl phosphate probe addition and measured after 10 mins by LC-MS/MS analysis relative to control; assay type: subcellular; conditions: time 25.0 min
Chain of Calcium/calmodulin-dependent protein kinase type II subunit gamma (Q13555 whole entry, the tested form may be a part): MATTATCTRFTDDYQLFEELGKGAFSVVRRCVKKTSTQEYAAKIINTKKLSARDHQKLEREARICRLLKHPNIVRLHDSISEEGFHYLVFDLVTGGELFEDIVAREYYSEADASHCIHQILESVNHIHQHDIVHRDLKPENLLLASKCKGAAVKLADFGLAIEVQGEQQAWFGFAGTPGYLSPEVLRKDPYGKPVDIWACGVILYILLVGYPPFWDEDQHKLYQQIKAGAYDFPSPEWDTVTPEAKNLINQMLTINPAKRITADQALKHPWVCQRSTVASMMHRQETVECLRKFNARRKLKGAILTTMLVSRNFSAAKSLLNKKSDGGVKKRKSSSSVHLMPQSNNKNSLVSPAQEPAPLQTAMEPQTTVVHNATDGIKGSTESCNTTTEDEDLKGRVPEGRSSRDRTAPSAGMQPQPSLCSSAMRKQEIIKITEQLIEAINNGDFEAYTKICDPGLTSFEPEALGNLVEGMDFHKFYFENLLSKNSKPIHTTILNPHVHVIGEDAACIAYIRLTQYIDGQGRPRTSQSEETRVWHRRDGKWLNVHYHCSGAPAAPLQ
How it was run: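 KiNativ-type profiling in HeLa lysate (5 mg/mL total protein). Lysate preincubated 15 min with inhibitor at 50, 10, 2, 0.8 or 0 μM, then ATP or ADP acylphosphate probe added (5 μM final) for 10 min. Reaction stopped with urea and analysed by targeted MS, using up to four fragment ions per kinase peptide-probe conjugate. % inhibition calculated against untreated lysate. Duplicate reactions.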

eIF-2-alpha kinase GCN2 = eIF-2-alpha kinase GCN2 (Homo sapiens, UniProt Q9P2K8); experiment: Inhibition of GCN2 in human HeLa cells lysate at 50 uM pre incubated for 15 mins followed by ATP acyl phosphate probe addition and measured after 10 mins by LC-MS/MS analysis relative to control; assay type: subcellular; conditions: time 25.0 min
Chain of eIF-2-alpha kinase GCN2 (Q9P2K8 whole entry): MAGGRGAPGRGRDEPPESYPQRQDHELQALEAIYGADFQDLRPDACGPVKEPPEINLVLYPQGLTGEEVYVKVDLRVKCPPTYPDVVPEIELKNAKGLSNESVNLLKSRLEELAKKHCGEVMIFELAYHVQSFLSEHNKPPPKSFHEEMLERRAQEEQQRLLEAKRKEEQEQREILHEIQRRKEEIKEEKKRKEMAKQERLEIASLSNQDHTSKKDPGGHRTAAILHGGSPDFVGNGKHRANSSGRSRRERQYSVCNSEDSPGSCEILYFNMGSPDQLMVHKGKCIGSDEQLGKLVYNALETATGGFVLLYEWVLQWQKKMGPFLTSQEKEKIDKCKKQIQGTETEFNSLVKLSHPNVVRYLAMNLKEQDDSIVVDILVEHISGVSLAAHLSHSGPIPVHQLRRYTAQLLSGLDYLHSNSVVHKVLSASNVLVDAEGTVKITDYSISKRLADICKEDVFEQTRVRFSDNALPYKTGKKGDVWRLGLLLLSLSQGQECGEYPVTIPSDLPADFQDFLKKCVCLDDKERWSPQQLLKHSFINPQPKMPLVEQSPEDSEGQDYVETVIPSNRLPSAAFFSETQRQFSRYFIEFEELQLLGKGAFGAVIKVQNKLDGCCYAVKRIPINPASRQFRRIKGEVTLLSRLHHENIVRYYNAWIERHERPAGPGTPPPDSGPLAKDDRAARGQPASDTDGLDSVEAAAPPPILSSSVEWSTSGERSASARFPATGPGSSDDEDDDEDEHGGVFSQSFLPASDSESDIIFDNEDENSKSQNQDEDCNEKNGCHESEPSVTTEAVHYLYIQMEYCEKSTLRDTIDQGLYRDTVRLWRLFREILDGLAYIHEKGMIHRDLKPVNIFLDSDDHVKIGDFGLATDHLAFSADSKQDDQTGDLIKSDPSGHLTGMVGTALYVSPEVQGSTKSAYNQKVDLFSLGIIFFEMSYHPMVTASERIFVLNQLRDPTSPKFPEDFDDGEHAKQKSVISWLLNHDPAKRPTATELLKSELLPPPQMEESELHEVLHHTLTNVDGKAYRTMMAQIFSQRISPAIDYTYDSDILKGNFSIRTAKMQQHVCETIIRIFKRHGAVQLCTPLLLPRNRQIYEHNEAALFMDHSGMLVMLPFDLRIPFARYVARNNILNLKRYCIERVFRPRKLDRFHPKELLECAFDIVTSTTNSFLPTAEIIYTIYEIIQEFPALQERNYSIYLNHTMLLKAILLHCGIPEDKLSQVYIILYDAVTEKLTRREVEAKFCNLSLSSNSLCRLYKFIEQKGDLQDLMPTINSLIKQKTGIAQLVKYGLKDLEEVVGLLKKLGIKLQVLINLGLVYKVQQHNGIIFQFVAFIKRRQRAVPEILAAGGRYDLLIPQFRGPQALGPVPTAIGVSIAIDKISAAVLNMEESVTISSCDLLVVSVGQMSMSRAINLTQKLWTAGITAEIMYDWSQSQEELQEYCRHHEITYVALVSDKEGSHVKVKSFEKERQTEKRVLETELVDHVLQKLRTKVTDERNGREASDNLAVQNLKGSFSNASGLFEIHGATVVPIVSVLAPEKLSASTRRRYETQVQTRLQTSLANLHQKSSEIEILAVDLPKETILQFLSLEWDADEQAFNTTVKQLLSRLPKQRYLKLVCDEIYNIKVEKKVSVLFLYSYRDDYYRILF

[7] = Inhibition of HGK/MINK/TNIK in human HeLa cells lysate pre incubated for 15 mins followed by ADP acyl phosphate probe addition and measured after 10 mins by LC-MS/MS analysis; assay type: subcellular
[8] = Inhibition of NEK6/7 in human HeLa cells lysate at 10 uM pre incubated for 15 mins followed by ADP acyl phosphate probe addition and measured after 10 mins by LC-MS/MS analysis relative to control; conditions: 25 min, condition cancer
[9] = molecular target: Interferon-induced, double-stranded RNA-activated protein kinase (Homo sapiens, UniProt P19525); experiment: Inhibition of PKR in human HeLa cells lysate pre incubated for 15 mins followed by ATP acyl phosphate probe addition and measured after 10 mins by LC-MS/MS analysis; assay type: subcellular
Chain of Interferon-induced, double-stranded RNA-activated protein kinase (P19525 whole entry, the tested form may be a part): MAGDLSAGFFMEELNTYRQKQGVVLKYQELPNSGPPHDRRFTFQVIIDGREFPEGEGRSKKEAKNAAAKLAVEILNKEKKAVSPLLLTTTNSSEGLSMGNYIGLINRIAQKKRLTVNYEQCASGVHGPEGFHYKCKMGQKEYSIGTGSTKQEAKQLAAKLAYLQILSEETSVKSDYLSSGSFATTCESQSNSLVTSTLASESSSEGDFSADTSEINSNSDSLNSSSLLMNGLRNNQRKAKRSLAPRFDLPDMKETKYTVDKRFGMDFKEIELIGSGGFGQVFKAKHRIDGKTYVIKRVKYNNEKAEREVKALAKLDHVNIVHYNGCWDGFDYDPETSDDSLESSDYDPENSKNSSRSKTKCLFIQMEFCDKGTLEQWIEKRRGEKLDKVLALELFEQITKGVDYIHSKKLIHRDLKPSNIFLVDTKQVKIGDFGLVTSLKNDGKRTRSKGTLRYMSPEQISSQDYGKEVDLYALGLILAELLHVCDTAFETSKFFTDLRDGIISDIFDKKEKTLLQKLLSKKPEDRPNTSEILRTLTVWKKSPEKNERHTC

[10] = molecular target: Ribosomal protein S6 kinase alpha-3 (Homo sapiens, UniProt P51812); experiment: Inhibition of RSK2 domain 2 in human HeLa cells lysate at 2 uM pre incubated for 15 mins followed by ATP acyl phosphate probe addition and measured after 10 mins by LC-MS/MS analysis relative to control; assay type: subcellular; conditions: time 25.0 min
Chain of Ribosomal protein S6 kinase alpha-3 (P51812 whole entry, the tested form may be a part): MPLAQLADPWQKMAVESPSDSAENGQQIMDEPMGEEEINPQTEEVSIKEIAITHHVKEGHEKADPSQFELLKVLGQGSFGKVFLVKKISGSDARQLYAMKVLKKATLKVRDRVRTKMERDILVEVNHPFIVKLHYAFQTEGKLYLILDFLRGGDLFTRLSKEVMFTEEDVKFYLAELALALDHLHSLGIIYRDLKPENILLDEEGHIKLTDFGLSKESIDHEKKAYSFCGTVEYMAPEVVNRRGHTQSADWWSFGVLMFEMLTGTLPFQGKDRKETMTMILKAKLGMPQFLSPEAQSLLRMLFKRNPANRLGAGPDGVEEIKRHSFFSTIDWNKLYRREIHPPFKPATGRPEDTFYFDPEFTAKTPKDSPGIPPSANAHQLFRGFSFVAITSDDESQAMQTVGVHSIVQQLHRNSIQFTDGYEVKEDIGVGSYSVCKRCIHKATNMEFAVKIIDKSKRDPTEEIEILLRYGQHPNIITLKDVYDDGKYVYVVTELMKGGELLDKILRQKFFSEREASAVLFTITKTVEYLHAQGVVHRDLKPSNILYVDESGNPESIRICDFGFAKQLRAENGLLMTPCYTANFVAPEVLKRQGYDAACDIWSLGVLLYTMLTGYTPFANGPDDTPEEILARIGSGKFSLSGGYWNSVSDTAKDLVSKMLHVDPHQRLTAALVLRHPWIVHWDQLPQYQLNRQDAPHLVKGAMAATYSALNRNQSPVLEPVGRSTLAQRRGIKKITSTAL

[11] = molecular target: Serine/threonine-protein kinase 3 (Homo sapiens, UniProt Q13188); experiment: Inhibition of MST2 in human HeLa cells lysate pre incubated for 15 mins followed by ADP acyl phosphate probe addition and measured after 10 mins by LC-MS/MS analysis; assay type: subcellular
Chain of Serine/threonine-protein kinase 3 (Q13188 whole entry): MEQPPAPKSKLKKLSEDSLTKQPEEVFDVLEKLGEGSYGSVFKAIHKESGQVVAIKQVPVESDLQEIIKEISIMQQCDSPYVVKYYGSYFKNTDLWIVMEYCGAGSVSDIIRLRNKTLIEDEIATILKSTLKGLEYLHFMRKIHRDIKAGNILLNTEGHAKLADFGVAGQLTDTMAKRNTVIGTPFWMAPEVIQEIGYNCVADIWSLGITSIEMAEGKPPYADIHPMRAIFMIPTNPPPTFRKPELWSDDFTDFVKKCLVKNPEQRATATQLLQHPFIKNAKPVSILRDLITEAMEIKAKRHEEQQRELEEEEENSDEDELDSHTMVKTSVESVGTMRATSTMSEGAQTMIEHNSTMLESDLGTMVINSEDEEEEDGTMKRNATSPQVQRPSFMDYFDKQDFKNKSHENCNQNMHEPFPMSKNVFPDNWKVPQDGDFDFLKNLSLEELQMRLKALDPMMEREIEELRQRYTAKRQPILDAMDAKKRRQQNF

[12] = molecular target: STE20-like serine/threonine-protein kinase (Homo sapiens, UniProt Q9H2G2); experiment: Inhibition of SLK in human HeLa cells lysate at 2 uM pre incubated for 15 mins followed by ADP acyl phosphate probe addition and measured after 10 mins by LC-MS/MS analysis relative to control; assay type: subcellular; conditions: time 25.0 min
[13] = Inhibition of PKD1/2 in human HeLa cells lysate at 50 uM pre incubated for 15 mins followed by ATP acyl phosphate probe addition and measured after 10 mins by LC-MS/MS analysis relative to control; conditions: 25 min, condition cancer

Question: With `CCOc1cc(N2CCC(O)CC2)ccc1Nc1ncc2c(n1)N(C)c1ccccc1C(=O)N2C` as the compound, how does the IC50 (p38 delta/gamma) read?
Answer: > 50 µM

Question: And the inhibition [1]?
Answer: -9.1%

Question: And the IC50 [2]?
Answer: > 50 µM

Question: And the inhibition [3]?
Answer: -9.9%

Question: And the inhibition at 50 µM [4]?
Answer: -53.5%

Question: What about the IC50 [5] of the same compound?
Answer: > 50 µM

Question: And the inhibition [6]?
Answer: -2.3%

Question: What about the inhibition (eIF-2-alpha kinase GCN2) of the same compound?
Answer: 7%

Question: What about the IC50 [7] of the same compound?
Answer: > 50 µM

Question: What about the inhibition at 10 µM [8] of the same compound?
Answer: -11.8%

Question: What about the IC50 [9] of the same compound?
Answer: > 50 µM

Question: And the inhibition [10]?
Answer: -9.6%

Question: What about the IC50 [11] of the same compound?
Answer: > 50 µM

Question: And the inhibition [12]?
Answer: 13.3%

Question: And the inhibition at 50 µM [13]?
Answer: 13.9%
